Measured values as given in ChEMBL document CHEMBL1255546, “Discovery of potent and selective histamine H3 receptor inverse agonists based on the 3,4-dihydro-2H-pyrazino[1,2-a]indol-1-one scaffold” (Bioorg Med Chem Lett, 2010).
In brackets after ≈: the same amount, converted by molar mass. Activity calls are given as the source filed them. The rule behind the calls is not given here.

Assays:
Histamine H3 receptor [1] = biological target: T1, Histamine H3 receptor (Homo sapiens, UniProt Q9Y5N1); test: Displacement of [3H]-RAMH from human histamine H3 receptor
T1 sequence (Q9Y5N1 whole entry): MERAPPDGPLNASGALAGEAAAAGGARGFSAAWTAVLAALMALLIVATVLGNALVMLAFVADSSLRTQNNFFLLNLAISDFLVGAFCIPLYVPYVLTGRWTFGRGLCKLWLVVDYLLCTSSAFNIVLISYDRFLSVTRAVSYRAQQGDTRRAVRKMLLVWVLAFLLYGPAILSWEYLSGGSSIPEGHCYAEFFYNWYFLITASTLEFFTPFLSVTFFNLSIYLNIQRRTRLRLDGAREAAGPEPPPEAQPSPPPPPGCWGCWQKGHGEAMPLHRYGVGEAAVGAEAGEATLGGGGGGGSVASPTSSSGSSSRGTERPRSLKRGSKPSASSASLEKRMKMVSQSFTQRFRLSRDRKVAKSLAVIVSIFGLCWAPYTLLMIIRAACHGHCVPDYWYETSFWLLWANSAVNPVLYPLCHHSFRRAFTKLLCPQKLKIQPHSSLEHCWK

Histamine H3 receptor [2] = biological target: T1, Histamine H3 receptor; test: Inverse agonist activity at human recombinant histamine H3 receptor assessed as effect on [35S]GTPgammaS binding; format: functional
[3] = biological target: Histamine H1 receptor (Homo sapiens) (UniProt P35367); test: Displacement of [3H]-mepyramine from human histamine H1 receptor; parameters: concentration or dose not given beside the values; details: concentration not given here
Chain of Histamine H1 receptor (Homo sapiens) (P35367 whole entry): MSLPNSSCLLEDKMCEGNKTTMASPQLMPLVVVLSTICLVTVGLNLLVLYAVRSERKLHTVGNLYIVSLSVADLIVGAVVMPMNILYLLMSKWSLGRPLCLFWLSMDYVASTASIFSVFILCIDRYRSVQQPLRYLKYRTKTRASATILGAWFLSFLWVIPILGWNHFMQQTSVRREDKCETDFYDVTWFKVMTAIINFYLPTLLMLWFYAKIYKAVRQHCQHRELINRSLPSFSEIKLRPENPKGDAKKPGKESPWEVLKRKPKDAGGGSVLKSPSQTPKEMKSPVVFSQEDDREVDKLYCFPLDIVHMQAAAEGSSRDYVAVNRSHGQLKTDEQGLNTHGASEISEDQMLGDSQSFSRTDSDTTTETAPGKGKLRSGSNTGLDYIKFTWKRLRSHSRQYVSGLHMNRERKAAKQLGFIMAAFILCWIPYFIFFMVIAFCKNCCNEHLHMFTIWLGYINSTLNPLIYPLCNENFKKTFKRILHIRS
Summary of the method: (§1)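 Radioligand displacement assays, single determination (n = 1) each: [3H]-mepyramine at H1, [3H]-tiotidine at H2, [3H]-histamine at H4.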

[4] = biological target: Histamine H2 receptor (Homo sapiens) (UniProt P25021); test: Displacement of [3H]-tiotidine from human histamine H2 receptor; parameters: concentration or dose not given beside the values; details: concentration not given here; summary of the method: as §1
Chain of Histamine H2 receptor (Homo sapiens) (P25021 whole entry): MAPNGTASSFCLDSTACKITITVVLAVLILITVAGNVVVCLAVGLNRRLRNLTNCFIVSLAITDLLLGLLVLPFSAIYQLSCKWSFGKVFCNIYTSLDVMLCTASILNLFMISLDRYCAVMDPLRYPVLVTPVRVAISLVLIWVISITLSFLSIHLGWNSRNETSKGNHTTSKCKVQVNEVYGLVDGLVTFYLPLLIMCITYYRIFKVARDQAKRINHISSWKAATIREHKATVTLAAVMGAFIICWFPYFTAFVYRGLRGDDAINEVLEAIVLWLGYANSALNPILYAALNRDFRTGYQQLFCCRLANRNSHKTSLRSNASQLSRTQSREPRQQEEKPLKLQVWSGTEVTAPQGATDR

[5] = biological target: Histamine H4 receptor (Homo sapiens) (UniProt Q9H3N8); test: Displacement of [3H]-histamine from human histamine H4 receptor; parameters: concentration or dose not given beside the values; details: concentration not given here; summary of the method: as §1
[6] = Aqueous solubility of the compound in 0.05 M phosphate buffer at pH 6.5; format: physicochemical
[7] = Lipophilicity, log D of the compound at pH 7.4; format: physicochemical; details: buffer
Cytochrome P450 3A4 = Cytochrome P450 3A4 (Homo sapiens, UniProt P08684); test: Inhibition of CYP3A4; format: ADME
Chain of Cytochrome P450 3A4 (P08684 whole entry): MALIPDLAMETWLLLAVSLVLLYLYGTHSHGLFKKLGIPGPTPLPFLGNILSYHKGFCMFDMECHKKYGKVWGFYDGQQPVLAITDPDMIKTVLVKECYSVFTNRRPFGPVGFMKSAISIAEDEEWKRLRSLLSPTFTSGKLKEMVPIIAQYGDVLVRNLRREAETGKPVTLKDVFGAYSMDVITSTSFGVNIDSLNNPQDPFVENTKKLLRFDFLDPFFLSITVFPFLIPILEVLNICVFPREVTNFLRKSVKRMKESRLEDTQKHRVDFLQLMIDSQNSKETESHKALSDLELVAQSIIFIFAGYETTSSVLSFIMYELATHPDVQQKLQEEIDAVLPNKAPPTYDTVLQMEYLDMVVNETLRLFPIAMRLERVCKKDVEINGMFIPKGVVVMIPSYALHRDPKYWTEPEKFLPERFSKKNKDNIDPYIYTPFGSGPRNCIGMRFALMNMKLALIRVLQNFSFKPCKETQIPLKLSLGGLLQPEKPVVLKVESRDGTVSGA

Cytochrome P450 2D6 = Cytochrome P450 2D6 (Homo sapiens, UniProt P10635); test: Inhibition of CYP2D6; format: ADME
Chain of Cytochrome P450 2D6 (P10635 whole entry): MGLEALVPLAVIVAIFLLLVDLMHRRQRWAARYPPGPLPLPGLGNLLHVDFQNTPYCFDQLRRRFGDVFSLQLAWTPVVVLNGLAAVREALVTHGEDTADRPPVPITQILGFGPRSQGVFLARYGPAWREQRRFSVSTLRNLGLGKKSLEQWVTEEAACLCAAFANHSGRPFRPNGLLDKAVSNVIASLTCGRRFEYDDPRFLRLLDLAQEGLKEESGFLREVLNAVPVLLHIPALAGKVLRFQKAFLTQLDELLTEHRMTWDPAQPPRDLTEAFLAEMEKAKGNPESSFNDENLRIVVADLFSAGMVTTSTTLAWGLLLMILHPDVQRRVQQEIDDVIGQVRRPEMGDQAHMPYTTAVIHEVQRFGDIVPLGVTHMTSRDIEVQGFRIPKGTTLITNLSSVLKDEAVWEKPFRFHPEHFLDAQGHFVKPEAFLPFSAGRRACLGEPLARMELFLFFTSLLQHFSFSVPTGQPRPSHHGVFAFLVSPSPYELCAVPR

Cytochrome P450 2C9 = Cytochrome P450 2C9 (Homo sapiens, UniProt P11712); test: Inhibition of CYP2C9; format: ADME
Chain of Cytochrome P450 2C9 (P11712 whole entry): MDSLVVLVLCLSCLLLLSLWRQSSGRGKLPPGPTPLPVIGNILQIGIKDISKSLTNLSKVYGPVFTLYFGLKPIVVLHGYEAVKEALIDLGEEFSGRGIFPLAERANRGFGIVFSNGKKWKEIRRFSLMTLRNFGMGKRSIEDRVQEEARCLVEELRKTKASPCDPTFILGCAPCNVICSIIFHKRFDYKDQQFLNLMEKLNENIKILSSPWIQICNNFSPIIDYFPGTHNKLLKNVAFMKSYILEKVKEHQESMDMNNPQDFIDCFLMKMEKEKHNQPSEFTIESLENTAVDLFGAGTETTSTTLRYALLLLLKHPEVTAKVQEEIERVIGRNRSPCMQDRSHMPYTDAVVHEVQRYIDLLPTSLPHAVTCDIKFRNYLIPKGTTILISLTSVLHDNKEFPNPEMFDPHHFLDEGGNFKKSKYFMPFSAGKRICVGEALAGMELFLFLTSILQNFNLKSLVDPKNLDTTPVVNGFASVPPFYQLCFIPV

[8] = Intrinsic clearance in rat liver microsomes; format: ADME, Microsome
[9] = Intrinsic clearance in human liver microsomes; format: ADME, Microsome
Histamine H3 receptor [10] = biological target: T2, Histamine H3 receptor (Rattus norvegicus, UniProt Q9QYN8); test: Binding affinity to rat histamine H3 receptor
T2 sequence (Q9QYN8 whole entry): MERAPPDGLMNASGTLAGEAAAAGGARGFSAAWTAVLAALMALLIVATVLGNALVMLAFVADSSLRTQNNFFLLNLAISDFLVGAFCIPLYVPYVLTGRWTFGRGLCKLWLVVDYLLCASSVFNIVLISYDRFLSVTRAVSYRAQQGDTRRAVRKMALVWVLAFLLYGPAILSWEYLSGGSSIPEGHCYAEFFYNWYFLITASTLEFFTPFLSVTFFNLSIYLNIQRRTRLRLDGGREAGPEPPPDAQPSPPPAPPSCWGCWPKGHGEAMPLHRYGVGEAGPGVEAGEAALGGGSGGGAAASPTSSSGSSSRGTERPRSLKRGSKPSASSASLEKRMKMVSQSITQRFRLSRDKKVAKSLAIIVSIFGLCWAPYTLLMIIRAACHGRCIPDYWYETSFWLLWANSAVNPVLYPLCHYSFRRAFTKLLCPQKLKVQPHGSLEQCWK

Rattus norvegicus [11] = test: Inhibition of (R)-alpha-methyl histamine-induced increased water intake in rat dipsogenia model at 10 mg/kg, po; format: functional
Histamine H3 receptor [12] = biological target: T2, Histamine H3 receptor; test: Inverse agonist activity at rat histamine H3 receptor; format: functional
Rattus norvegicus [13] = test: Inhibition of water intake in rat dipsogenia model at 10 mg/kg, po; format: functional, organism-based; parameters: dose 10 mg/kg
Rattus norvegicus [14] = test: Toxicity in rat assessed as change in behavioral effect at 10 mg/kg, po measured for 1 hr; format: organism-based; parameters: dose 10 mg/kg, route oral; details: in vivo
Histamine H3 receptor [15] = biological target: T1, Histamine H3 receptor; details: 3 uM

| SMILES | Ki (Histamine H3 receptor [1]) [nM] | EC50 (Histamine H3 receptor [2]) [nM] | inhibition [3] [%] | inhibition [4] [%] | inhibition [5] [%] | solubility [6] [µg/mL] | logD [7] | IC50 (Cytochrome P450 3A4) [nM] | IC50 (Cytochrome P450 2D6) [nM] | IC50 (Cytochrome P450 2C9) [nM] | microsomal CLint [8] [µL/min/mg] | microsomal CLint [9] [µL/min/mg] | Ki (Histamine H3 receptor [10]) [nM] | EC50 (Histamine H3 receptor [12]) [nM] | inhibition (Histamine H3 receptor [15]) [%] | inhibition in vivo at 10 mg/kg (Rattus norvegicus [11]) [%] | inhibition (Rattus norvegicus [13]) | Activity (Rattus norvegicus [14]) |
| --- | --- | --- | --- | --- | --- | --- | --- | --- | --- | --- | --- | --- | --- | --- | --- | --- | --- | --- |
| C[C@@H]1CCCN1CCCOc1ccc2c(c1)cc1n2CCNC1=O | 7 | 4 | 13 | 4 | -4 | > 436 | 0.13 | > 50000 | > 50000 | > 50000 | 37 |  |  |  |  |  |  |  |
| CC(C)N1CCC(Oc2ccc3c(c2)cc2n3[C@H](C)CNC2=O)CC1 | 26 | 29 | -4 | 10 | 9 | > 455 | 0.23 | > 50000 | 22000 | > 50000 | 29 |  |  |  |  |  |  |  |
| O=C1NCCn2c1cc1cc(OCCCN3CCCCC3)ccc12 | 18 | 74 | 33 | 45 | 8 |  |  |  |  |  |  |  |  |  |  |  |  |  |
| CC(C)N1CCC(Oc2ccc3c(c2)cc2n3CCNC2=O)CC1 | 25 | 38 | 1 |  | 6 | > 436 | -0.05 | > 50000 | 4000 | > 50000 | 70 | 1 |  |  |  |  |  |  |
| COCCN1CCn2c(cc3cc(OC4CCN(C(C)C)CC4)ccc32)C1=O | 19 | 51 |  | 6 | 0 |  |  |  |  |  |  |  |  |  |  |  |  |  |
| CC(C)N1CCC(Oc2ccc3c(c2)cc2n3C[C@@H](C)NC2=O)CC1 | 9 | 46 | 2 | 13 | 7 | 284 (≈ 832 µM) | 0.28 | > 50000 | > 50000 | > 50000 | 10 | 7 |  |  |  |  |  |  |
| CC(C)N1CCC(Oc2ccc3c(c2)cc2n3CCN(CC3CC3)C2=O)CC1 | 9 | 28 |  | 6 | 7 | > 508 | 1.09 | > 50000 | > 50000 | > 50000 | 9 | 14 |  |  |  |  |  |  |
| CC(C)N1CCC(Oc2ccc3c(c2)cc2n3CCN(Cc3cccc(F)c3)C2=O)CC1 | 14 | 23 | 24 | 21 | 4 |  |  |  |  |  |  |  |  |  |  |  |  |  |
| CC(C)N1CCC(Oc2ccc3c(c2)cc2n3CCN(C(C)C)C2=O)CC1 | 27 | 25 | -6 | -2 | -6 |  |  |  |  |  |  |  |  |  |  |  |  |  |
| CC(C)N1CCC(Oc2ccc3[nH]c4c(c3c2)CCNC4=O)CC1 | > 3000 |  |  |  |  |  |  |  |  |  |  |  |  |  | 35 |  |  |  |
| CC(C)N1CCC(Oc2ccc3c(c2)cc2n3[C@@H](C)CNC2=O)CC1 | 42 | 94 | 11 | 9 | 10 | 345 (≈ 1010 µM) | 0.28 | 26000 | > 50000 | > 50000 |  | 4 |  |  |  |  |  |  |
| CC(C)N1CCC(Oc2ccc3c(c2)cc2n3CCN(C)C2=O)CC1 | 31 | 48 | -4 | 11 | 0 | > 455 | 0.13 | > 50000 | 15000 | > 50000 | 23 | 1 |  |  |  |  |  |  |
| CC(C)N1CCC(Oc2ccc3c(c2)cc2n3CCN(CC(F)(F)F)C2=O)CC1 | 34 | 40 | -1 | -6 | -4 |  |  |  |  |  |  |  |  |  |  |  |  |  |
| C[C@H]1CC[C@H](C)N1CCCOc1ccc2c(c1)cc1n2CCNC1=O | 11 | 24 | 16 | 17 | 6 |  |  |  |  |  |  |  |  |  |  |  |  |  |
| CC(C)N1CCC(Oc2ccc3c(c2)cc2n3CCCNC2=O)CC1 | 17 | 26 | 3 | 9 | -3 | > 455 | 0.07 | > 50000 | > 50000 | > 50000 | 28 |  |  |  |  |  |  |  |
| C[C@H]1CCCN1CCCOc1ccc2c(c1)cc1n2CCNC1=O | 21 | 140 | 11 | 10 | 4 |  |  |  |  |  |  |  |  |  |  |  |  |  |
| O=C1NCCn2c1cc1cc(OC3CCN(CC4CC4)CC3)ccc12 | 129 |  | -4 | 9 | 3 |  |  |  |  |  |  |  |  |  |  |  |  |  |
| CC(C)N1CCC(Oc2ccc3c(c2)cc2n3CCN(CCO)C2=O)CC1 | 46 | 56 | -1 | 14 | -5 | > 406 | -0.25 | > 50000 | 900 | > 50000 | 11 | 9 |  |  |  |  |  |  |
| CC(C)N1CCC(Oc2ccc3c(c2)cc2n3CCN(Cc3ccc(F)cc3)C2=O)CC1 | 7 | 14 | 17 | -3 | 1 | 382 (≈ 877 µM) | 2.06 | > 50000 | 35000 | > 50000 | 17 | 5 |  |  |  |  |  |  |
| CC(C)N1CCC(Oc2ccc3c(c2)cc2n3CCCN(CC3CC3)C2=O)CC1 |  | 36 | 5 | 15 | -7 |  |  |  |  |  |  |  |  |  |  |  |  |  |

Continued by falling Ki (Histamine H3 receptor [1]), values first:

| Ki (Histamine H3 receptor [1]) [nM] | EC50 (Histamine H3 receptor [2]) [nM] | inhibition [3] [%] | inhibition [4] [%] | inhibition [5] [%] | solubility [6] [µg/mL] | logD [7] | IC50 (Cytochrome P450 3A4) [nM] | IC50 (Cytochrome P450 2D6) [nM] | IC50 (Cytochrome P450 2C9) [nM] | microsomal CLint [8] [µL/min/mg] | microsomal CLint [9] [µL/min/mg] | Ki (Histamine H3 receptor [10]) [nM] | EC50 (Histamine H3 receptor [12]) [nM] | inhibition (Histamine H3 receptor [15]) [%] | SMILES | inhibition in vivo at 10 mg/kg (Rattus norvegicus [11]) [%] | inhibition (Rattus norvegicus [13]) | Activity (Rattus norvegicus [14]) |
| --- | --- | --- | --- | --- | --- | --- | --- | --- | --- | --- | --- | --- | --- | --- | --- | --- | --- | --- |
| 6 | 14 | 6 | 4 | -3 |  |  |  |  |  |  |  |  |  |  | CC(C)N1CCC(Oc2ccc3c(c2)cc2n3CCN(Cc3ccccn3)C2=O)CC1 |  |  |  |
| 6 | 28 | 16 | 6 | 1 |  |  |  |  |  |  |  |  |  |  | CC(C)N1CCC(Oc2ccc3c(c2)cc2n3CCN(Cc3ccccc3F)C2=O)CC1 |  |  |  |
| 6 | 14 | -2 | 26 | 15 | > 455 | 0.23 | > 50000 | > 50000 | > 50000 |  | 3 |  |  |  | CC(C)N1CCC(Oc2ccc3c(c2)cc2n3C[C@H](C)NC2=O)CC1 |  |  |  |
| 5 | 13 | 3 | 3 | 3 |  |  |  |  |  |  |  |  |  |  | CC(C)N1CCC(Oc2ccc3c(c2)cc2n3CCN(Cc3cccnc3)C2=O)CC1 |  |  |  |
| 5 | 18 | 3 | 8 | 12 | > 441 | 1.4 | > 50000 | > 50000 | > 50000 | 10 | 6 | 12 | 18 |  | CC(C)N1CCC(Oc2ccc3c(c2)cc2n3C[C@@H](C)N(CC3CC3)C2=O)CC1 | 64 | inactive | Non-toxic |
| 5 | 12 | 4 |  | 3 | > 456 | 0.64 | 6000 | > 50000 | > 50000 | 27 | 8 |  |  |  | CC(C)N1CCC(Oc2ccc3c(c2)cc2n3CCN(Cc3ccncc3)C2=O)CC1 |  |  |  |
| 4 | 4 |  | 18 | -10 | > 526 | 1.13 | > 50000 | > 50000 | > 50000 | 12 | 1 |  |  |  | CC(C)N1CCC(Oc2cc3cc4n(c3cc2Br)[C@@H](C)CNC4=O)CC1 |  |  |  |
| 2 | 2 | 9 | -6 | 7 | > 589 | 1.67 | > 50000 | 5000 | > 50000 | 12 | 4 |  |  |  | CC(C)N1CCC(Oc2ccc3c(c2)cc(C(=O)N2CCC(F)(F)CC2)n3C(C)C)CC1 |  |  |  |
| 2 | 2 | 10 | -3 | 1 | 506 (≈ 1070 µM) | 2.32 | > 50000 | > 50000 | > 50000 | 20 | 7 |  |  |  | CC(C)N1CCC(Oc2cc3cc4n(c3cc2Br)[C@@H](C)CN(CC2CC2)C4=O)CC1 |  |  |  |
